Assay results: ChEMBL document CHEMBL4689842, “EUbOPEN Chemogenomics Library wave 1” (2021)
“And” between values parts separate entries of the source, which are not always exact repeats. Identical values can stand only once.

Tested on: Fibroblast
Assay: Multiplex assay against human fibroblast
Assay type: toxicity, cell-based
In short: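 With compound added, live cells were imaged on a CQ1 microscope at 37°C and 5% CO2; staining with Hoechst33342, BioTracker Green Microtubule Cytoskeleton Dye, MitoTracker Red and Annexin V Alexa Fluor 680 had been done at seeding. The CellPathfinder machine-learning gating scheme split cells into Hoechst high-intensity objects or normal cells, normal cells into healthy, pyknosed or fragmented nuclei, and pyknosed cells into mitotic or apoptotic. The tubulin, mitochondrial-mass and membrane-permeability phenotypes are per cents of healthy-nucleus cells.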

[1] = 12 h, 1 µM, compound concentration 1 uM, replicate 1
[2] = 12 h, 1 µM, compound concentration 1 uM, replicate 2
[3] = 12 h, 10 µM, compound concentration 10 uM, replicate 1
[4] = 12 h, 10 µM, compound concentration 10 uM, replicate 2
[5] = 24 h, 1 µM, compound concentration 1 uM, replicate 1
[6] = 24 h, 1 µM, compound concentration 1 uM, replicate 2
[7] = 24 h, 10 µM, compound concentration 10 uM, replicate 1
[8] = 24 h, 10 µM, compound concentration 10 uM, replicate 2
[9] = 48 h, 1 µM, compound concentration 1 uM, replicate 1
[10] = 48 h, 1 µM, compound concentration 1 uM, replicate 2
[11] = 48 h, 10 µM, compound concentration 10 uM, replicate 1
[12] = 48 h, 10 µM, compound concentration 10 uM, replicate 2

c1cn2cc(-c3ccc4cn[nH]c4c3)nc(Nc3ccc(N4CCOCC4)cc3)c2n1 [ENTOSPLETINIB]
Population Apoptotic (%) [1]: 60% | Population Fragmented Nuclei (%) [1]: 23% | Population Healthy Nuclei (%) [1]: 36% | Population Hoechst High Intensity Objects (%) [1]: 14% | Population Membrane Permeable-Phenotype (%) [1]: 20% | Population Mitochondria Different-Phenotype (%) [1]: 12% | Population Mitotic Cells (%) [1]: 39% | Population Normal (%) [1]: 85% | Population Pyknosed Nuclei (%) [1]: 40% | Population Tubulin-Different-Phenotype (%) [1]: 52% | Total Cell Count [1]: 81 | Population Apoptotic (%) [2]: 40% | Population Fragmented Nuclei (%) [2]: 16% | Population Healthy Nuclei (%) [2]: 73% | Population Hoechst High Intensity Objects (%) [2]: 5% | Population Membrane Permeable-Phenotype (%) [2]: 10% | Population Mitochondria Different-Phenotype (%) [2]: 23% | Population Mitotic Cells (%) [2]: 60% | Population Normal (%) [2]: 94% | Population Pyknosed Nuclei (%) [2]: 9% | Population Tubulin-Different-Phenotype (%) [2]: 25% | Total Cell Count [2]: 59 | Population Apoptotic (%) [3]: 51% | Population Fragmented Nuclei (%) [3]: 24% | Population Healthy Nuclei (%) [3]: 3% | Population Hoechst High Intensity Objects (%) [3]: 41% | Population Membrane Permeable-Phenotype (%) [3]: 14% | Population Mitochondria Different-Phenotype (%) [3]: 4% | Population Mitotic Cells (%) [3]: 48% | Population Normal (%) [3]: 58% | Population Pyknosed Nuclei (%) [3]: 72% | Population Tubulin-Different-Phenotype (%) [3]: 23% | Total Cell Count [3]: 1163 | Population Apoptotic (%) [4]: 92% | Population Fragmented Nuclei (%) [4]: 30% | Population Healthy Nuclei (%) [4]: 2% | Population Hoechst High Intensity Objects (%) [4]: 25% | Population Membrane Permeable-Phenotype (%) [4]: 21% | Population Mitochondria Different-Phenotype (%) [4]: 82% | Population Mitotic Cells (%) [4]: 7% | Population Normal (%) [4]: 74% | Population Pyknosed Nuclei (%) [4]: 67% | Population Tubulin-Different-Phenotype (%) [4]: 78% | Total Cell Count [4]: 56 | Population Apoptotic (%) [5]: 60% | Population Fragmented Nuclei (%) [5]: 25% | Population Healthy Nuclei (%) [5]: 57% | Population Hoechst High Intensity Objects (%) [5]: 11% | Population Membrane Permeable-Phenotype (%) [5]: 23% | Population Mitochondria Different-Phenotype (%) [5]: 7% | Population Mitotic Cells (%) [5]: 40% | Population Normal (%) [5]: 88% | Population Pyknosed Nuclei (%) [5]: 16% | Population Tubulin-Different-Phenotype (%) [5]: 51% | Total Cell Count [5]: 102 | Population Apoptotic (%) [6]: 14% | Population Fragmented Nuclei (%) [6]: 14% | Population Healthy Nuclei (%) [6]: 74% | Population Hoechst High Intensity Objects (%) [6]: 4% | Population Membrane Permeable-Phenotype (%) [6]: 17% | Population Mitochondria Different-Phenotype (%) [6]: 15% | Population Mitotic Cells (%) [6]: 85% | Population Normal (%) [6]: 95% | Population Pyknosed Nuclei (%) [6]: 11% | Population Tubulin-Different-Phenotype (%) [6]: 21% | Total Cell Count [6]: 78 | Population Apoptotic (%) [7]: 48% | Population Fragmented Nuclei (%) [7]: 22% | Population Healthy Nuclei (%) [7]: 3% | Population Hoechst High Intensity Objects (%) [7]: 44% | Population Membrane Permeable-Phenotype (%) [7]: 23% | Population Mitochondria Different-Phenotype (%) [7]: 4% | Population Mitotic Cells (%) [7]: 51% | Population Normal (%) [7]: 55% | Population Pyknosed Nuclei (%) [7]: 74% | Population Tubulin-Different-Phenotype (%) [7]: 47% | Total Cell Count [7]: 1126 | Population Apoptotic (%) [8]: 89% | Population Fragmented Nuclei (%) [8]: 33% | Population Healthy Nuclei (%) [8]: 2% | Population Hoechst High Intensity Objects (%) [8]: 26% | Population Membrane Permeable-Phenotype (%) [8]: 8% | Population Mitochondria Different-Phenotype (%) [8]: 36% | Population Mitotic Cells (%) [8]: 10% | Population Normal (%) [8]: 73% | Population Pyknosed Nuclei (%) [8]: 64% | Population Tubulin-Different-Phenotype (%) [8]: 20% | Total Cell Count [8]: 65 | Population Apoptotic (%) [9]: 75% | Population Fragmented Nuclei (%) [9]: 29% | Population Healthy Nuclei (%) [9]: 65% | Population Hoechst High Intensity Objects (%) [9]: 15% | Population Membrane Permeable-Phenotype (%) [9]: 18% | Population Mitochondria Different-Phenotype (%) [9]: 6% | Population Mitotic Cells (%) [9]: 25% | Population Normal (%) [9]: 84% | Population Pyknosed Nuclei (%) [9]: 4% | Population Tubulin-Different-Phenotype (%) [9]: 39% | Total Cell Count [9]: 104 | Population Apoptotic (%) [10]: 33% | Population Fragmented Nuclei (%) [10]: 28% | Population Healthy Nuclei (%) [10]: 68% | Population Hoechst High Intensity Objects (%) [10]: 11% | Population Membrane Permeable-Phenotype (%) [10]: 9% | Population Mitochondria Different-Phenotype (%) [10]: 1% | Population Mitotic Cells (%) [10]: 66% | Population Normal (%) [10]: 88% | Population Pyknosed Nuclei (%) [10]: 2% | Population Tubulin-Different-Phenotype (%) [10]: 50% | Total Cell Count [10]: 116 | Population Apoptotic (%) [11]: 43% | Population Fragmented Nuclei (%) [11]: 14% | Population Healthy Nuclei (%) [11]: 4% | Population Hoechst High Intensity Objects (%) [11]: 47% | Population Membrane Permeable-Phenotype (%) [11]: 14% | Population Mitochondria Different-Phenotype (%) [11]: 0% | Population Mitotic Cells (%) [11]: 56% | Population Normal (%) [11]: 52% | Population Pyknosed Nuclei (%) [11]: 80% | Population Tubulin-Different-Phenotype (%) [11]: 17% | Total Cell Count [11]: 1093 | Population Apoptotic (%) [12]: 82% | Population Fragmented Nuclei (%) [12]: 24% | Population Healthy Nuclei (%) [12]: 6% | Population Hoechst High Intensity Objects (%) [12]: 64% | Population Membrane Permeable-Phenotype (%) [12]: 12% | Population Mitochondria Different-Phenotype (%) [12]: 12% | Population Mitotic Cells (%) [12]: 17% | Population Normal (%) [12]: 35% | Population Pyknosed Nuclei (%) [12]: 69% | Population Tubulin-Different-Phenotype (%) [12]: 46% | Total Cell Count [12]: 1794

Cn1cc(C2=C(c3cn(C4CCN(Cc5ccccn5)CC4)c4ccccc34)C(=O)NC2=O)c2ccccc21 [ENZASTAURIN]
Population Apoptotic (%) [1]: 79% and 42% | Population Fragmented Nuclei (%) [1]: 34% and 40% | Population Healthy Nuclei (%) [1]: 49% and 35% | Population Membrane Permeable-Phenotype (%) [1]: 8% and 7% | Population Mitotic Cells (%) [1]: 20% and 57% | Population Normal (%) [1]: 84% and 33% | Population Pyknosed Nuclei (%) [1]: 15% and 23% | Total Cell Count [1]: 220 and 479 | Population Apoptotic (%) [2]: 66% and 55% | Population Fragmented Nuclei (%) [2]: 70% and 45% | Population Healthy Nuclei (%) [2]: 19% and 34% | Population Hoechst High Intensity Objects (%) [2]: 30% and 51% | Population Membrane Permeable-Phenotype (%) [2]: 16% and 0% | Population Mitochondria Different-Phenotype (%) [2]: 25% and 60% | Population Mitotic Cells (%) [2]: 33% and 44% | Population Normal (%) [2]: 69% and 48% | Population Pyknosed Nuclei (%) [2]: 9% and 20% | Total Cell Count [2]: 88 and 91 | Population Apoptotic (%) [5]: 64% and 73% | Population Fragmented Nuclei (%) [5]: 47% and 27% | Population Healthy Nuclei (%) [5]: 23% and 58% | Population Membrane Permeable-Phenotype (%) [5]: 6% and 3% | Population Mitotic Cells (%) [5]: 35% and 26% | Population Normal (%) [5]: 28% and 83% | Population Pyknosed Nuclei (%) [5]: 28% and 13% | Total Cell Count [5]: 427 and 225 | Population Apoptotic (%) [6]: 33% and 90% | Population Fragmented Nuclei (%) [6]: 67% and 50% | Population Healthy Nuclei (%) [6]: 26% and 19% | Population Hoechst High Intensity Objects (%) [6]: 34% and 50% | Population Membrane Permeable-Phenotype (%) [6]: 7% and 14% | Population Normal (%) [6]: 65% and 49% | Total Cell Count [6]: 75 and 73
